Test results published in ChEMBL document CHEMBL1133137, “Synthesis and biological effects of a new series of 2-amino-3-benzoylthiophenes as allosteric enhancers of A1-adenosine receptor” (Bioorg Med Chem Lett, 2000).

What was measured:
Type in all cases: functional, cell-based
[1] = molecular target: T1, Adenosine receptor A1 (Homo sapiens) (UniProt P30542); experiment: Percentage of response to 10 uM of PD-81723 on CHO cells expressing the cloned human A1-adenosine receptor at 1 uM concentration
T1 sequence (whole entry): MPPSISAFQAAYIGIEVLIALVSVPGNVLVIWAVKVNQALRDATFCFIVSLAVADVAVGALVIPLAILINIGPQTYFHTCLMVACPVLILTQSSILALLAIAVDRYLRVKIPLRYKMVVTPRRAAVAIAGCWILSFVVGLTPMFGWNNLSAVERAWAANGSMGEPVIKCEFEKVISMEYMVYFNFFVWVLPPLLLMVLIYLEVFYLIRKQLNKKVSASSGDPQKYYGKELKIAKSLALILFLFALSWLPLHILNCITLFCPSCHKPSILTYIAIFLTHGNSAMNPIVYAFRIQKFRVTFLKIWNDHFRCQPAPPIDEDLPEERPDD
Method in brief: (§1)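 CHO cells stably expressing recombinant human A1 receptors (~8000 fmol/mg protein), thawed from low-passage frozen stocks, grown to confluence over 48–72 h in Ham's F-12 with 10% FBS and G-418. Test compound incubated 6 min at 36 °C with 0.05–0.1 nM CPA. Reaction stopped with HCl (final 50 mM). cAMP in acid extracts measured by radioimmunoassay. Reduction normalized to the response to 10 μM PD 81,723.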

[2] = molecular target: T1, Adenosine receptor A1 (Homo sapiens); experiment: Percentage of response to 10 uM of PD-81723 on CHO cells expressing the cloned human A1-adenosine receptor at 10 uM concentration; method in brief: as §1
[3] = molecular target: T1, Adenosine receptor A1 (Homo sapiens); experiment: Percentage of response to 10 uM of PD-81723 on CHO cells expressing the cloned human A1-adenosine receptor at 0.1 uM concentration; method in brief: as §1
[4] = molecular target: T1, Adenosine receptor A1 (Homo sapiens); experiment: The compound was tested for its percentage of response to 10 uM of PD-81723 on CHO cells expressing the cloned human A1-adenosine receptor at 10 uM concentration; change of less than 5% of allosteric enhancement.; method in brief: as §1
[5] = molecular target: T1, Adenosine receptor A1 (Homo sapiens); experiment: Percentage of response to 10 uM of PD-81723 on CHO cells expressing the cloned human A1-adenosine receptor at 1 uM; An increase of cAmp content of cells; method in brief: as §1
[6] = molecular target: T1, Adenosine receptor A1 (Homo sapiens); experiment: Percent response to 10 uM PD-81723 on CHO cells expressing human A1-adenosine receptor at 0.1 uM; An increase of cAmp content of cells; method in brief: as §1
[7] = molecular target: T1, Adenosine receptor A1 (Homo sapiens); experiment: The compound was tested for its percentage of response to 10 uM of PD-81723 on CHO cells expressing the cloned human A1-adenosine receptor at 10 uM; change of less than 5% of allosteric enhancement.; method in brief: as §1
[8] = molecular target: T1, Adenosine receptor A1 (Homo sapiens); experiment: Percentage of response to 10 uM of PD-81723 on CHO cells expressing the cloned human A1-adenosine receptor at 0.1 uM; method in brief: as §1
[9] = molecular target: T1, Adenosine receptor A1 (Homo sapiens); experiment: The compound was tested for its percentage of response to 10 uM of PD-81723 on CHO cells expressing the cloned human A1-adenosine receptor at 1 uM concentration; change of less than 5% of allosteric enhancement.; method in brief: as §1
[10] = molecular target: T1, Adenosine receptor A1 (Homo sapiens); experiment: The compound was tested for its percentage of response to 10 uM of PD-81723 on CHO cells expressing the cloned human A1-adenosine receptor at 0.1 uM concentration; An increase of cAmp content of cells; method in brief: as §1
[11] = molecular target: T1, Adenosine receptor A1 (Homo sapiens); experiment: Percentage of response to 10 uM of PD-81723 on CHO cells expressing the cloned human A1-adenosine receptor at 10 uM; An increase of cAmp content of cells; method in brief: as §1
[12] = molecular target: T1, Adenosine receptor A1 (Homo sapiens); experiment: The compound was tested for its percentage of response to 10 uM of PD-81723 on CHO cells expressing the cloned human A1-adenosine receptor at 0.1 uM; An increase of cAmp content of cells; method in brief: as §1
[13] = molecular target: T1, Adenosine receptor A1 (Homo sapiens); experiment: The compound was tested for its percentage of response to 10 uM of PD-81723 on CHO cells expressing the cloned human A1-adenosine receptor at 10 uM; An increase of cAmp content of cells; method in brief: as §1
[14] = molecular target: T1, Adenosine receptor A1 (Homo sapiens); experiment: The compound was tested for its percentage of response to 10 uM of PD-81723 on CHO cells expressing the cloned human A1-adenosine receptor at 10 uM; method in brief: as §1
[15] = molecular target: T1, Adenosine receptor A1 (Homo sapiens); experiment: The compound was tested for its percentage of response to 10 uM of PD-81723 on CHO cells expressing the cloned human A1-adenosine receptor at 1 uM; method in brief: as §1
[16] = molecular target: T1, Adenosine receptor A1 (Homo sapiens); experiment: The compound was tested for its percentage of response to 10 uM of PD-81723 on CHO cells expressing the cloned human A1-adenosine receptor at 0.1 uM concentration; change of less than 5% of allosteric enhancement; method in brief: as §1
[17] = molecular target: T1, Adenosine receptor A1 (Homo sapiens); experiment: The compound was tested for its percentage of response to 10 uM of PD-81723 on CHO cells expressing the cloned human A1-adenosine receptor at 0.1 uM concentration; change of less than 5% of allosteric enhancement.; method in brief: as §1
[18] = molecular target: T1, Adenosine receptor A1 (Homo sapiens); experiment: The compound was tested for its percentage of response to 10 uM of PD-81723 on CHO cells expressing the cloned human A1-adenosine receptor at 1 uM; change of less than 5% of allosteric enhancement.; method in brief: as §1
[19] = molecular target: T1, Adenosine receptor A1 (Homo sapiens); experiment: The compound was tested for its percentage of response to 10 uM of PD-81723 on CHO cells expressing the cloned human A1-adenosine receptor at 10 uM concentration; An increase of cAmp content of cells; method in brief: as §1
[20] = molecular target: T1, Adenosine receptor A1 (Homo sapiens); experiment: The compound was tested for its percentage of response to 10 uM of PD-81723 on CHO cells expressing the cloned human A1-adenosine receptor at 0.1; change of less than 5% of allosteric enhancement.; method in brief: as §1

Response [1]	Response [2]	Response [3]	SMILES	also measured
29%	82%	35%	Nc1sc2c(c1C(=O)c1ccccc1)CCC2	–
6%	–	14%	Nc1sc2c(c1C(=O)c1ccc(-c3ccccc3)cc1)CCN(C(=O)OCc1ccccc1)C2	Response [4]: < 5%
–	–	–	Nc1sc2c(c1C(=O)c1ccc(I)cc1)CCC2	Response [5]: Increased cAMP; Response [6]: Increased cAMP; Response [7]: < 5%
53%	72%	31%	Nc1sc2c(c1C(=O)c1ccc(Br)cc1)CCC2	–
9%	12%	–	Nc1sc2c(c1C(=O)c1ccccc1)CCNC2	Response [8]: < 5%
36%	61%	26%	Nc1sc2c(c1C(=O)c1ccc(F)cc1)CCCCC2	–
58%	86%	57%	Nc1sc2c(c1C(=O)c1ccc(Cl)cc1)CCCC2	–
–	–	–	Nc1sc2c(c1C(=O)c1ccc(I)cc1)CCNC2	Response [8]: < 5%; Response [9]: < 5%; Response [4]: < 5%
42%	72%	25%	Nc1sc2c(c1C(=O)c1ccc(Cl)cc1)CCCCC2	–
29%	54%	–	Nc1sc2c(c1C(=O)c1ccccc1)CCCCC2	Response [10]: Increased cAMP
8%	25%	7%	Nc1sccc1C(=O)c1ccc(Cl)cc1	–
–	–	–	Cc1ccc(S(=O)(=O)N2CCc3c(sc(N)c3C(=O)c3ccccc3)C2)cc1	Response [5]: Increased cAMP; Response [6]: Increased cAMP; Response [11]: Increased cAMP
–	–	–	Nc1sc2c(c1C(=O)c1ccc(Br)cc1)CCN(C(=O)OCc1ccccc1)C2	Response [5]: Increased cAMP; Response [12]: Increased cAMP; Response [13]: Increased cAMP
41%	85%	18%	Nc1sc2c(c1C(=O)c1cccc(C(F)(F)F)c1)CCN(Cc1ccccc1)C2	–
7%	22%	–	Nc1sc2c(c1C(=O)c1cccc(C(F)(F)F)c1)CCN(CCCc1ccccc1)C2	Response [8]: < 5%
67%	67%	50%	Nc1sc2c(c1C(=O)c1ccc(Br)cc1)CCCC2	–
–	–	–	Nc1sc2c(c1C(=O)c1ccc(Cl)cc1)CCN(CCc1ccc([N+](=O)[O-])cc1)C2	Response [5]: Increased cAMP; Response [14]: 31%; Response [6]: Increased cAMP; Response [15]: 13%; Response [11]: Increased cAMP
52%	92%	30%	Cc1sc(N)c(C(=O)c2ccc(Cl)cc2)c1C	–
79%	68%	14%	Nc1sc2c(c1C(=O)c1ccc(-c3ccccc3)cc1)CCCC2	–
26%	28%	51%	Nc1sccc1C(=O)c1ccccc1	–
43%	83%	–	Nc1sc2c(c1C(=O)c1ccc(F)cc1)CCCC2	Response [8]: < 5%
43%	65%	–	Nc1sc2c(c1C(=O)c1ccc(F)cc1)CCC2	Response [8]: < 5%
54%	36%	–	COc1ccc(C(=O)c2c(N)sc3c2CCCCC3)cc1	Response [8]: < 5%

Response [1]	Response [2]	Response [3]	SMILES	also measured
44%	71%	–	COc1ccc(C(=O)c2c(N)sc3c2CCCC3)cc1	Response [8]: < 5%
15%	31%	8%	Nc1sc2c(c1C(=O)c1ccc(Cl)cc1)CCN(CCCc1ccccc1)C2	–
–	68%	–	Nc1sc2c(c1C(=O)c1ccccc1)SCC2	Response [10]: Increased cAMP; Response [9]: < 5%
32%	–	58%	Nc1sc2c(c1C(=O)c1ccc(Cl)cc1)CCN(CCc1ccccc1)C2	Response [11]: Increased cAMP
–	–	–	Nc1sc2c(c1C(=O)c1ccc(Cl)cc1)CCN(Cc1ccccc1)C2	Response [5]: Increased cAMP; Response [8]: < 5%; Response [11]: Increased cAMP
–	19%	–	Cc1sc(N)c(C(=O)c2ccccc2)c1C	Response [5]: Increased cAMP; Response [16]: < 5%
–	–	–	Nc1sc2c(c1C(=O)c1ccc(I)cc1)CCN(C(=O)OCc1ccccc1)C2	Response [8]: < 5%; Response [9]: < 5%; Response [4]: < 5%
–	–	–	Nc1sc2c(c1C(=O)c1ccc(Br)cc1)CCNC2	Response [17]: < 5%; Response [9]: < 5%; Response [4]: < 5%
–	–	–	Nc1sc2c(c1C(=O)c1ccc(-c3ccccc3)cc1)CCNC2	Response [8]: < 5%; Response [11]: Increased cAMP; Response [9]: < 5%
–	–	10%	CCOC(=O)CN1CCc2c(sc(N)c2C(=O)c2ccc(Cl)cc2)C1	Response [5]: Increased cAMP; Response [11]: Increased cAMP
–	–	–	Nc1sc2c(c1C(=O)c1ccc(Cl)cc1)CCC2	Response [6]: Increased cAMP; Response [4]: < 5%; Response [18]: < 5%
–	–	–	Nc1sc2c(c1C(=O)c1cccc(C(F)(F)F)c1)CCN(CCc1ccccc1)C2	Response [8]: < 5%; Response [19]: Increased cAMP; Response [9]: < 5%
13%	31%	–	Nc1sc2c(c1C(=O)c1ccccc1)CCN(CCc1ccc([N+](=O)[O-])cc1)C2	Response [6]: Increased cAMP
–	–	–	Nc1sc2c(c1C(=O)c1ccccc1)CCN(C(=O)OCc1ccccc1)C2	Response [5]: Increased cAMP; Response [6]: Increased cAMP; Response [11]: Increased cAMP
48%	77%	16%	Nc1sc2c(c1C(=O)c1ccccc1)CCCC2	–
12%	9%	15%	Nc1sc2c(c1C(=O)c1ccc(Cl)cc1)CCNC2	–
–	–	–	CCOC(=O)CN1CCc2c(sc(N)c2C(=O)c2ccccc2)C1	Response [5]: Increased cAMP; Response [6]: Increased cAMP; Response [11]: Increased cAMP
40%	100%	13%	Cc1sc(N)c(C(=O)c2cccc(C(F)(F)F)c2)c1C	–
43%	42%	–	COc1ccc(C(=O)c2c(N)sc3c2CCC3)cc1	Response [8]: < 5%
39%	68%	24%	Nc1sc2c(c1C(=O)c1ccc(Cl)cc1)CCCCCC2	–
–	–	–	Nc1sc2c(c1C(=O)c1ccc(F)cc1)CCN(C(=O)OCc1ccccc1)C2	Response [5]: Increased cAMP; Response [8]: < 5%; Response [11]: Increased cAMP
–	–	–	Nc1sc2c(c1C(=O)c1ccc(Cl)cc1)CCN(C(=O)OCc1ccccc1)C2	Response [5]: Increased cAMP; Response [11]: Increased cAMP; Response [20]: < 5%
